The subject of one data set is Trypanosoma cruzi. The data set is described as follows: Antitrypanosomal activity against nifurtimox-sensitive Trypanosoma cruzi Tulahuen CL2 infected in human MRC-5 SV2 cells assessed as inhibition of parasite growth measured after 7 days by spectrophotometric analysis. Conditions: Tulahuen CL2, MRC-5 SV2, 168 h. It counts as functional, organism-based.
Data set [1] can be described thus: Cytotoxicity against human MRC-5 SV2 cells assessed as reduction in cell growth measured after 3 days by resazurin dye based fluorometric analysis. Conditions: time 3 day. A general note: Resazurin is reduced to fluorescent resorufin, in cell work by metabolically active cells.
A further data set concerns Leishmania infantum. In words: Antileishmanial activity against amastigote form of Leishmania infantum MHOM/MA(BE)/67 infected in Swiss mouse peritoneal macrophages assessed as reduction in parasite growth treated at 2 hrs post-infection and measured after 5 days by Giemsa staining based microscopic analysis. It counts as functional, organism-based. The note with it: MHOM/MA(BE)/67, Peritoneal macrophage. In outline: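 Swiss mouse peritoneal macrophages, harvested after 2-day potato-starch stimulation, infected 48 h after plating; compounds added 2 h post-infection.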

Data set [2] is described as follows: Cytotoxicity against Swiss mouse peritoneal macrophages assessed as cell detachment, lysis and granulation measured after 5 days by microscopic analysis. It counts as cell-based, Peritoneal macrophage. The note with it: time 5 day. Put shortly: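 Scored within the Leishmania macrophage assay over 5 days: detachment, lysis and granulation judged semi-quantitatively by microscopy across at least 500 cells. CC50 derived from % reduction in normal cells versus untreated wells.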

As usually defined, the IC50 is the concentration at which inhibition is half-maximal. In general, CC50 refers to the concentration giving 50% cytotoxicity.

With `CC(C)(C)c1ccc(-c2nn([C@@H]3O[C@H](CO)[C@@H](O)[C@H]3O)c3ncnc(N)c23)cc1`, the IC50 in the data set on Trypanosoma cruzi and with Leishmania infantum was over 64 µM in each case. The CC50 at 72 h in data set [1] was over 64 µM. In addition, in data set [2], the CC50 at 120 h was over 64 µM.
`Nc1ncnc2c1c(Oc1ccc(Cl)cc1)nn2[C@@H]1O[C@H](CO)[C@@H](O)[C@H]1O`: the half-maximal inhibitory concentration (IC50) with Trypanosoma cruzi and with Leishmania infantum was over 64 µM each time. For the same compound, the 50% cytotoxic concentration (CC50) at 72 h in data set [1] is over 64 µM. Also, the half-maximal cytotoxic concentration (CC50) at 120 h in data set [2] is over 64 µM.
Consider `Nc1ncnc2c1cnn2[C@@H]1O[C@H](CO)[C@@H](F)[C@H]1O`, for which the IC50 in the data set on Trypanosoma cruzi and in the data set on Leishmania infantum was over 64 µM in each case. In addition, the CC50 at 72 h in data set [1] is over 64 µM. Also, the CC50 at 120 h in data set [2] is over 64 µM.
Regarding `Nc1ncnc2c1cnn2[C@H]1C[C@H](O)[C@@H](CO)O1`, the IC50 in the data set on Trypanosoma cruzi and in the data set with Leishmania infantum was over 64 µM throughout. The CC50 at 72 h in data set [1] is over 64 µM. The CC50 at 120 h in data set [2] was over 64 µM.
`Nc1ncnc2c1c(C(=O)N1CCCC1)nn2[C@@H]1O[C@H](CO)[C@@H](O)[C@H]1O`: the IC50 in the data set with Trypanosoma cruzi and with Leishmania infantum was over 64 µM in each case. Further, in data set [1], the CC50 at 72 h is over 64 µM. Besides, the CC50 at 120 h in data set [2] was over 64 µM.
On to `Nc1ncnc2c1c(-c1nnn[nH]1)nn2[C@@H]1O[C@H](CO)[C@@H](O)[C@H]1O`, for which the half-maximal inhibitory concentration (IC50) with Trypanosoma cruzi and in the data set on Leishmania infantum was over 64 µM in each case. For the same compound, the CC50 at 72 h in data set [1] is over 64 µM. In data set [2], the cytotoxic concentration (CC50) at 120 h is over 64 µM.
For the compound `Nc1ncnc2c1c(Br)nn2[C@@H]1O[C@H](CO)C[C@H]1O`, the IC50 was 38.5 µM in the data set with Trypanosoma cruzi and over 64 µM in the data set on Leishmania infantum. The CC50 at 72 h in data set [1] turned out to be 2.2 µM. In addition, the CC50 at 120 h in data set [2] was over 64 µM.
Consider `N#Cc1cc(-c2ccc(-c3nn([C@@H]4O[C@H](CO)[C@@H](O)[C@H]4O)c4ncnc(N)c34)cc2C#N)ccc1Cl`, for which the IC50 with Trypanosoma cruzi and in the data set on Leishmania infantum was over 64 µM each time. The cytotoxic concentration (CC50) at 72 h in data set [1] is over 64 µM. In data set [2], the CC50 at 120 h was over 64 µM.
For `Nc1ncnc2c1c(C(=O)NCc1ccccc1)nn2[C@@H]1O[C@H](CO)[C@@H](O)[C@H]1O`, the IC50 in the data set with Trypanosoma cruzi and with Leishmania infantum was over 64 µM each time. For the same compound, the 50% cytotoxic concentration (CC50) at 72 h in data set [1] was over 64 µM. Also, the CC50 at 120 h in data set [2] was over 64 µM.
For `Nc1ncnc2c1c(CN1CCOCC1)nn2[C@@H]1O[C@H](CO)[C@@H](O)[C@H]1O`, the IC50 in the data set on Trypanosoma cruzi and with Leishmania infantum was over 64 µM in each case. Also, in data set [1], the CC50 at 72 h was over 64 µM. Further, the CC50 at 120 h in data set [2] is over 64 µM.
In the case of `O=c1[nH]cnc2c1c(Br)nn2[C@@H]1O[C@H](CO)[C@@H](O)[C@H]1O`, the concentration for half-maximal inhibition (IC50) in the data set with Trypanosoma cruzi and in the data set with Leishmania infantum was over 64 µM each time. In addition, in data set [1], the CC50 at 72 h was over 64 µM. The half-maximal cytotoxic concentration (CC50) at 120 h in data set [2] was over 64 µM.
On to `O=c1[nH]cnc2c1cnn2[C@@H]1O[C@H](CO)C[C@H]1O`, for which the IC50 in the data set on Trypanosoma cruzi and in the data set with Leishmania infantum was over 64 µM each time. Moreover, the 50% cytotoxic concentration (CC50) at 72 h in data set [1] is over 64 µM. The CC50 at 120 h in data set [2] is over 64 µM.
On to `CCc1nn([C@@H]2O[C@H](CO)[C@@H](O)[C@H]2O)c2ncnc(N)c12`, for which the IC50 with Trypanosoma cruzi and in the data set on Leishmania infantum was over 64 µM throughout. Besides, the CC50 at 72 h in data set [1] was over 64 µM. The CC50 at 120 h in data set [2] was over 64 µM.
With `Nc1ncnc2c1c(N1CCCC1)nn2[C@@H]1O[C@H](CO)[C@@H](O)[C@H]1O`, the IC50 in the data set with Trypanosoma cruzi and with Leishmania infantum was over 64 µM throughout. The CC50 at 72 h in data set [1] was over 64 µM. In addition, in data set [2], the CC50 at 120 h was over 64 µM.
As to `Nc1ncnc2c1cnn2[C@@H]1O[C@H](CO)C[C@H]1O`, the IC50 in the data set with Trypanosoma cruzi and with Leishmania infantum was over 64 µM throughout. Besides, the CC50 at 72 h in data set [1] was over 64 µM. Besides, the CC50 at 120 h in data set [2] is over 64 µM.
For `O=c1[nH]cnc2c1c(Br)nn2[C@@H]1O[C@H](CO)C[C@H]1O`, the IC50 with Trypanosoma cruzi and with Leishmania infantum was over 64 µM each time. Also, in data set [1], the CC50 at 72 h was over 64 µM. Also, the CC50 at 120 h in data set [2] was over 64 µM.
With `CCCCCCCCCCCCCCCCOP(=O)([O-])OCC[N+](C)(C)C` [MILTEFOSINE], the half-inhibitory concentration (IC50) in the data set with Leishmania infantum turned out to be 7.47 µM.

Source of the values: ChEMBL document CHEMBL4811241, “Revisiting Pyrazolo[3,4-d]pyrimidine Nucleosides as Anti-Trypanosoma cruzi and Antileishmanial Agents” (J Med Chem, 2021).
